Experimental data taken from paper PMC5848258 (Clinical Infectious Diseases: An Official Publication of …, 2017).
Marks after values point to notes of the source that are not given here.

Experiments:
HIV-1 subtype B [1] = assay: Change in plasma HIV-1 RNA, GSK3532795 monotherapy for 10 days; type: in vivo, human
In short: (§1)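 HIV-1-infected adults aged 18–55 with plasma HIV-1 RNA ≥5000 copies/mL and CD4+ count ≥200 cells/µL, PI- and MI-naive, were randomized 4:1 to test compound or placebo, double-blind. Dosing was once daily by oral suspension after a ≥10-hour fast for 10 days: part A subtype B, 5–120 mg; part C subtype C, 40 or 120 mg. Plasma HIV-1 RNA was measured by real-time PCR at screening and on days 1–14, 17, 19 and 24–26.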

HIV-1 subtype C = assay: as above; type: in vivo, human; conditions: for Median of the maximum change from baseline in HIV-1 RNA / Median decline (baseline to day 11) in HIV-1 RNA: Part C
In short: as §1

[2] = Plasma pharmacokinetics of GSK3532795, part A; type: in vivo; conditions: human, oral
In short: (§2)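 The test compound was given as monotherapy by oral suspension after a ≥10-hour fast, once daily for 10 days (part A subtype B, 5–120 mg; part C subtype C, 40 or 120 mg). Serial blood samples were taken on days 1 and 10, with troughs on days 2, 4, 6 and 8. Plasma levels were measured by validated LC/MS and analysed noncompartmentally. Dose proportionality was assessed with a power model on log exposure versus log dose.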

[3] = Plasma pharmacokinetics of GSK3532795, part B; type: in vivo, human; conditions: for AUC increase compared with the same dose given as monotherapy: fed vs fasted monotherapy; for AUC / concentration at 24 h / Cmax / Tmax: human, plasma, oral; for AUC: AUCtau (%CV); for concentration at 24 h: C24 (%CV); for Cmax: Cmax (%CV); for Tmax: median (min–max)
In short: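 Male subtype B-infected subjects took the test compound (40 or 80 mg) once daily with atazanavir 400 mg, or with atazanavir/ritonavir 300 mg/100 mg. Dosing was open-label, as an oral suspension with breakfast, for 28 days. Serial samples were taken on days 1 and 10, with troughs on days 2, 4, 6 and 8. Plasma levels were measured by validated LC/MS and analysed noncompartmentally.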

[4] = Plasma pharmacokinetics of GSK3532795, part C; type: in vivo, human; conditions: for AUC / Cmax / Tmax: human, plasma, oral
In short: as §2

Safety assessments = type: in vivo, human; conditions: for Any AE / Deaths / Discontinuations due to AE(s) / Grade 3–4 related AEs / Laboratory abnormalities (grade 3–4) / Serious AEs: Parts A/C
In short: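 Over the 10-day once-daily oral monotherapy (test compound or placebo, double-blind, fasted) and follow-up, staff recorded vital signs, physical examination, laboratory measurements, ECG and adverse events. Adverse events were coded with MedDRA version 17.1. Investigators graded their severity and their relationship to study drug.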

HIV-1 subtype B [5] = assay: Exposure–response relationship; type: in vivo, human; conditions: Part A
In short: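 Part A subjects received the test compound orally, fasted, once daily for 10 days. Plasma concentration at 24 hours on day 10 was measured by validated LC/MS. It was related to the maximum change from baseline in log10 HIV-1 RNA with a 3-parameter […] Emax model, Y = E0 + Emax*C/(EC50 + C).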

[6] = Solubility in aqueous media; type: physicochemical
[7] = healthy subjects; ref Bristol-Myers Squibb, data on file; cited from earlier work
[8] = cited from earlier work
HIV-1 = conditions: cited from earlier work
HIV-1 Gag = conditions: in vitro, compared with BVM; cited from earlier work
[9] = Part B, fed, 40 mg + ATV 300 mg + RTV 100 mg QD
[10] = Part B, fed, 40 mg + ATV 400 mg QD
[11] = Part B, fed, 80 mg + ATV 400 mg QD

Question: Which results are given for `C=C(C)[C@@H]1CC[C@]2(NCCN3CCS(=O)(=O)CC3)CC[C@]3(C)[C@H](CC[C@@H]4[C@@]5(C)CC=C(c6ccc(C(=O)O)cc6)C(C)(C)[C@@H]5CC[C@]43C)[C@@H]12` [GSK3532795]?
Answer: Decline in HIV-1 RNA (HIV-1 subtype B [1]; Part A, 20–120 mg QD dose groups): > 1 log10; Plateau of decline in HIV-1 RNA (HIV-1 subtype B [1]; Part A, 40–120 mg QD dose groups): approximately 1.64 log10 copies/mL; Median decline (baseline to day 11) in HIV-1 RNA (HIV-1 subtype B [1]; Part A, 40–120 mg QD, consistently from approximately day 7): > 1 log10 copies/mL; Range of median of the maximum decline in HIV-1 RNA (HIV-1 subtype B [1]; Part A, 40–120 mg QD, in the presence of baseline Gag polymorphisms (n = 15)): −1.43 to −1.98 log10 copies/mL; Median of the maximum change in HIV-1 RNA from baseline to study discharge on day 24 (HIV-1 subtype B [1]; Part A, across all GSK3532795 groups (5–120 mg QD)): −0.50 to −1.70 log10 copies/mL; Median maximum decline in HIV-1 RNA (HIV-1 subtype B [1]; following 10 days of monotherapy in subtype B–infected subjects): 1.70 log10 copies/mL; Decline in HIV-1 RNA (HIV-1 subtype C; 10 days of 40 mg or 120 mg QD monotherapy, subtype C–infected subjects with ≥1 of 3 Gag polymorphisms at baseline): > 1 log10; Median of the maximum change from baseline in HIV-1 RNA (HIV-1 subtype C; 40 mg QD): −1.35 log10 copies/mL; Median decline (baseline to day 11) in HIV-1 RNA (HIV-1 subtype C; 40 mg QD, observed after day 8): > 1 log10 copies/mL; Median of the maximum change from baseline in HIV-1 RNA (HIV-1 subtype C; 120 mg QD): −1.26 log10 copies/mL; Median decline (baseline to day 11) in HIV-1 RNA (HIV-1 subtype C; 120 mg QD, observed after day 10): > 1 log10 copies/mL; Tmax [2]: 3 h; half-life [2]: 30 to 35 h; AUC ([2]; 5 mg): 2720 ng·h/mL; Cmax ([2]; 5 mg): 171 ng/mL; Tmax ([2]; 5 mg): 3 h; concentration at 24 h ([2]; 5 mg): 81.6 ng/mL; half-life ([2]; 5 mg): 32.7 h; AUC ([2]; 10 mg): 5170 ng·h/mL; Cmax ([2]; 10 mg): 337 ng/mL; Tmax ([2]; 10 mg): 3 h; concentration at 24 h ([2]; 10 mg): 139 ng/mL; half-life ([2]; 10 mg): 33.1 h; AUC ([2]; 20 mg): 11800 ng·h/mL; Cmax ([2]; 20 mg): 705 ng/mL; Tmax ([2]; 20 mg): 4 h; concentration at 24 h ([2]; 20 mg): 326 ng/mL; half-life ([2]; 20 mg): 29.7 h; AUC ([2]; 40 mg): 23000 ng·h/mL; Cmax ([2]; 40 mg): 1480 ng/mL; Tmax ([2]; 40 mg): 3 h; concentration at 24 h ([2]; 40 mg): 713 ng/mL; half-life ([2]; 40 mg): 33.8 h; AUC ([2]; 80 mg): 39300 ng·h/mL; Cmax ([2]; 80 mg): 2470 ng/mL; Tmax ([2]; 80 mg): 3 h; concentration at 24 h ([2]; 80 mg): 1150 ng/mL; half-life ([2]; 80 mg): 30 h; AUC ([2]; 120 mg): 44200 ng·h/mL; Cmax ([2]; 120 mg): 2810 ng/mL; Tmax ([2]; 120 mg): 2.5 h; concentration at 24 h ([2]; 120 mg): 1290 ng/mL; half-life ([2]; 120 mg): 34.9 h; Increase in exposures compared with the same dose given as monotherapy fasted ([3]; GSK3532795 + ATV alone in the fed state): up to 50%; AUC increase compared with the same dose given as monotherapy ([3]; Part B, 40 mg + ATV alone): approximately 40%; AUC increase compared with the same dose given as monotherapy ([3]; Part B, 80 mg + ATV alone): ~50%; Exposures higher with ATV/RTV relative to administration with ATV alone ([3]; Part B, GSK3532795 40 mg): ~ 10%; Increase in exposures between 40 mg and 80 mg ([3]; Part B, coadministered with ATV alone, fed): ~ 2 fold; Tmax delay ([3]; Part B, with ATV ± RTV in the fed state): 1 to 2 h; AUC [3, 9]: 34200 ng·h/mL; AUC [3, 10]: 31400 ng·h/mL; AUC [3, 11]: 59900 ng·h/mL; concentration at 24 h [3, 9]: 1160 ng/mL; concentration at 24 h [3, 10]: 1100 ng/mL; concentration at 24 h [3, 11]: 2010 ng/mL; Cmax [3, 9]: 1850 ng/mL; Cmax [3, 10]: 1670 ng/mL; Cmax [3, 11]: 3160 ng/mL; Tmax [3, 9]: 5 h; Tmax [3, 10]: 4.5 h; Tmax [3, 11]: 4.5 h; Increase in Cmax and AUCtau between 40 mg and 120 mg ([4]; Part C, monotherapy, less than dose-proportional): ~ 2 fold; AUC ([4]; 40 mg): 25600 ng·h/mL; Cmax ([4]; 40 mg): 1560 ng/mL; Tmax ([4]; 40 mg): 3 h; AUC ([4]; 120 mg): 54000 ng·h/mL; Cmax ([4]; 120 mg): 3380 ng/mL; Tmax ([4]; 120 mg): 3 h; Any AE (Safety assessments; 5 mg QD (n=8)): 5 (62.5) n (%); Deaths (Safety assessments; 5 mg QD (n=8)): 0 n (%); Discontinuations due to AE(s) (Safety assessments; 5 mg QD (n=8)): 0 n (%); Grade 3–4 related AEs (Safety assessments; 5 mg QD (n=8)): 0 n (%); Laboratory abnormalities (grade 3–4) (Safety assessments; 5 mg QD (n=8)): 0 n (%); Serious AEs (Safety assessments; 5 mg QD (n=8)): 0 n (%); Any AE (Safety assessments; 10 mg QD (n=8)): 4 (50.0) n (%); Deaths (Safety assessments; 10 mg QD (n=8)): 0 n (%); Discontinuations due to AE(s) (Safety assessments; 10 mg QD (n=8)): 0 n (%); Grade 3–4 related AEs (Safety assessments; 10 mg QD (n=8)): 0 n (%); Laboratory abnormalities (grade 3–4) (Safety assessments; 10 mg QD (n=8)): 0 n (%); Serious AEs (Safety assessments; 10 mg QD (n=8)): 0 n (%); Any AE (Safety assessments; 20 mg QD (n=8)): 4 (50.0) n (%); Deaths (Safety assessments; 20 mg QD (n=8)): 0 n (%); Discontinuations due to AE(s) (Safety assessments; 20 mg QD (n=8)): 0 n (%); Grade 3–4 related AEs (Safety assessments; 20 mg QD (n=8)): 0 n (%); Laboratory abnormalities (grade 3–4) (Safety assessments; 20 mg QD (n=8)): 0 n (%); Serious AEs (Safety assessments; 20 mg QD (n=8)): 0 n (%); Any AE (Safety assessments; 40 mg QD (n=16)): 8 (50.0) n (%); Deaths (Safety assessments; 40 mg QD (n=16)): 0 n (%); Discontinuations due to AE(s) (Safety assessments; 40 mg QD (n=16)): 0 n (%); Grade 3–4 related AEs (Safety assessments; 40 mg QD (n=16)): 0 n (%); Laboratory abnormalities (grade 3–4) (Safety assessments; 40 mg QD (n=16)): 0 n (%); Serious AEs (Safety assessments; 40 mg QD (n=16)): 0 n (%); Any AE (Safety assessments; 80 mg QD (n=8)): 7 (87.5) n (%); Deaths (Safety assessments; 80 mg QD (n=8)): 0 n (%); Discontinuations due to AE(s) (Safety assessments; 80 mg QD (n=8)): 0 n (%); Grade 3–4 related AEs (Safety assessments; 80 mg QD (n=8)): 0 n (%); Laboratory abnormalities (grade 3–4) (Safety assessments; 80 mg QD (n=8)): 0 n (%); Serious AEs (Safety assessments; 80 mg QD (n=8)): 0 n (%); Any AE (Safety assessments; 120 mg QD (n=15)): 10 (66.6) n (%); Deaths (Safety assessments; 120 mg QD (n=15)): 0 n (%); Discontinuations due to AE(s) (Safety assessments; 120 mg QD (n=15)): 0 n (%); Grade 3–4 related AEs (Safety assessments; 120 mg QD (n=15)): 0 n (%); Serious AEs (Safety assessments; 120 mg QD (n=15)): 0 n (%); Laboratory abnormalities (grade 3–4) (Safety assessments; 120 mg QD (n=15), grade 3 transient neutropenia reported as related to GSK3532795): 1 (6.7)^c n (%); Cases of hyperbilirubinemia (Safety assessments; during GSK3532795 monotherapy): no cases; Predicted maximum decline in HIV-1 RNA from baseline (HIV-1 subtype B [5]; Emax model): approximately 1.7 log10 copies/mL; C24 at which apparent response plateau was achieved (HIV-1 subtype B [5]; steady-state C24 vs maximum change in HIV-1 RNA): ≥ 500 ng/mL; solubility [6]: < 1 µg/mL; Half-life (T1/2) [7]: approximately 35 hours; Human serum binding [8]: 86%; EC50 shift in the presence of serum (HIV-1): 5.4 fold; Effect when combined with other antiretrovirals, including integrase inhibitors (HIV-1; in vitro studies): additive; Binding to HIV-1 Gag (HIV-1 Gag): binds reversibly to HIV-1 Gag with greater affinity than BVM
